Holding throughout (format): functional
Experiment [1] relates to Bacillus subtilis. Briefly: Antibacterial activity against Bacillus subtilis at 10 ug/ml by agar plate diffusion technique. Conditions: read-out: IZ.
In experiment [2] the test system is Rattus norvegicus. Briefly: Antiinflammatory activity in Wistar Albino rat assessed as inhibition of carrageenan-induced paw oedema at 20 mg/kg after 3 hrs relative to control. The gist of the method: (§1)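 Wistar albino rats, 150–200 g, six per group, dosed orally with a 20 mg/kg suspension; control gets 0.1 ml 1% gum acacia. After 30 min, 0.1 ml 1% carrageenan in saline is injected subplantar into the right hind paw. Paw volume is read by plethysmograph at 0–4 h. Inhibition = 100(1 − Vtest/Vcontrol) on mean volume increase.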

Experiment [3] has as its system Escherichia coli. Briefly: Antibacterial activity against Escherichia coli at 20 ug/ml by agar plate diffusion technique. Conditions: read-out: IZ.
In experiment [4] the test system is Mus musculus. Briefly: Analgesic activity in Swiss mouse assessed as increase in reaction time at 20 mg/kg, po after 60 mins by Eddy's hot plate technique. The procedure, abridged:
(§2)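 Swiss mice of either sex, 25–35 g, placed one at a time on a hot plate held at 55 °C. End point is paw licking or jumping, whichever comes first, with a 15 s cut-off to avoid paw injury. Reaction time is recorded and reported as percent increase in reaction time.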

The test system of experiment [5] is Aspergillus niger. Briefly: Antifungal activity against Aspergillus niger at 30 ug/ml by paper disc method. The note with it: read-out: IZ.
For experiment [6], the system named is Aspergillus niger. Briefly: Antifungal activity against Aspergillus niger at 10 ug/ml by paper disc method. The note with it: read-out: IZ.
The subject of experiment [7] is Pseudomonas aeruginosa. Briefly: Antibacterial activity against Pseudomonas aeruginosa at 10 ug/ml by agar plate diffusion technique. The note with it: read-out: IZ.
Experiment [8] deals with Bacillus subtilis. Briefly: Antibacterial activity against Bacillus subtilis at 30 ug/ml by agar plate diffusion technique. Conditions: read-out: IZ.
Experiment [9] deals with Staphylococcus aureus. Briefly: Antibacterial activity against Staphylococcus aureus at 30 ug/ml by agar plate diffusion technique. Conditions: read-out: IZ.
The test system of experiment [10] is Candida albicans. Briefly: Antifungal activity against Candida albicans at 30 ug/ml by paper disc method. Conditions: read-out: IZ.
The test system of experiment [11] is Candida albicans. Briefly: Antifungal activity against Candida albicans at 20 ug/ml by paper disc method. The note with it: read-out: IZ.
Experiment [12] relates to Pseudomonas aeruginosa. Briefly: Antibacterial activity against Pseudomonas aeruginosa at 20 ug/ml by agar plate diffusion technique. The note with it: read-out: IZ.
The subject of experiment [13] is Escherichia coli. Briefly: Antibacterial activity against Escherichia coli at 30 ug/ml by agar plate diffusion technique. The note with it: read-out: IZ.
Experiment [14] relates to Aspergillus niger. Briefly: Antifungal activity against Aspergillus niger at 20 ug/ml by paper disc method. Conditions: read-out: IZ.
Experiment [15] concerns Pseudomonas aeruginosa. Briefly: Antibacterial activity against Pseudomonas aeruginosa at 30 ug/ml by agar plate diffusion technique. Conditions: read-out: IZ.
Experiment [16] deals with Candida albicans. Briefly: Antifungal activity against Candida albicans at 10 ug/ml by paper disc method. Conditions: read-out: IZ.
Experiment [17] concerns Mus musculus. Briefly: Analgesic activity in Swiss mouse assessed as increase in reaction time at 20 mg/kg, po after 30 mins by Eddy's hot plate technique. The procedure, abridged:
as §2

Experiment [18] deals with Staphylococcus aureus. Briefly: Antibacterial activity against Staphylococcus aureus at 10 ug/ml by agar plate diffusion technique. The note with it: read-out: IZ.
Experiment [19] has as its system Mus musculus. Briefly: Analgesic activity in Swiss mouse assessed as increase in reaction time at 20 mg/kg, po after 90 mins by Eddy's hot plate technique. The procedure, abridged: as §2
In experiment [20] the test system is Rattus norvegicus. Briefly: Antiinflammatory activity in Wistar Albino rat assessed as inhibition of carrageenan-induced paw oedema at 20 mg/kg after 4 hrs relative to control. The procedure, abridged: as §1
A general note: The carrageenan paw model is a standard test of acute inflammation.

Experiment [21] has as its system Rattus norvegicus. Briefly: Antiinflammatory activity in Wistar Albino rat assessed as inhibition of carrageenan-induced paw oedema at 20 mg/kg after 2 hrs relative to control. The gist of the method:
as §1

Experiment [22] deals with Staphylococcus aureus. Briefly: Antibacterial activity against Staphylococcus aureus at 20 ug/ml by agar plate diffusion technique. The note with it: read-out: IZ.
The test system of experiment [23] is Bacillus subtilis. Briefly: Antibacterial activity against Bacillus subtilis at 20 ug/ml by agar plate diffusion technique. Conditions: read-out: IZ.
Experiment [24] has as its system Escherichia coli. Briefly: Antibacterial activity against Escherichia coli at 10 ug/ml by agar plate diffusion technique. Conditions: read-out: IZ.
For experiment [25], the system named is Rattus norvegicus. Briefly: Antiinflammatory activity in Wistar Albino rat assessed as inhibition of carrageenan-induced paw oedema at 20 mg/kg after 1 hr relative to control. The gist of the method:
as §1

For the compound `Cc1occc1-c1nnc2sc(-c3ccnc(F)c3)nn12`, the zone of inhibition at 10 µg/mL in experiment [1] is 8.12 mm; in [6] it was 7.36 mm; in experiment [7] it was 8.39 mm; in experiment [16], 8.82 mm; in [18], 7.9 mm; in experiment [24] it was 8.54 mm. For the same compound, the inhibition in vivo at 20 mg/kg is 20.4% in experiment [2], 24.4% in experiment [20], 18.2% in experiment [21] and 16.7% in experiment [25]. For the same compound, the zone of inhibition at 20 µg/mL in [3] stood at 14.3 mm; in experiment [11], 16.6 mm; in experiment [12], 15.2 mm; in [14], 13 mm; in experiment [22], 14.2 mm; in experiment [23], 14.8 mm. The values for the Activity in experiment [4], in [17] and in experiment [19] were 6.2%, 4.13% and 16.43%, respectively. In addition, the zone of inhibition at 30 µg/mL in [5] amounted to 22.7 mm; in [8] it was 19.9 mm; in experiment [9], 20.2 mm; in experiment [10], 23.8 mm; in [13], 20.8 mm; in experiment [15], 21.3 mm.
Regarding `COc1ccc(Cc2nnc3sc(-c4ccnc5ccccc45)nn23)cc1OC`, the zone of inhibition at 10 µg/mL in experiment [1] was determined as 7.4 mm; in experiment [6], 6.32 mm; in experiment [7], 7.7 mm; in experiment [16] it was 6.14 mm; in experiment [18] it was 6.96 mm; in experiment [24] it was 7.85 mm. Besides, the inhibition in vivo at 20 mg/kg worked out at 19.1% in experiment [2], 24.8% in experiment [20], 17.1% in experiment [21] and 14.6% in experiment [25]. Moreover, the zone of inhibition at 20 µg/mL in experiment [3] amounted to 14.4 mm; in experiment [11], 13.7 mm; in [12], 14.1 mm; in [14], 13 mm; in experiment [22], 12.6 mm; in experiment [23] it was 13.3 mm. For the same compound, the Activity in [4] is 16.8%; in experiment [17], 7.55%; in experiment [19] it was 21.96%. Besides, the zone of inhibition at 30 µg/mL is 18 mm in experiment [5]; 18.7 mm in experiment [8]; 18.3 mm in experiment [9]; 17.8 mm in experiment [10]; 18.6 mm in experiment [13]; 18.2 mm in experiment [15].
As to `COc1ccc(Cc2nnc3sc(Cc4c[nH]c5ccccc45)nn23)cc1OC`, the zone of inhibition at 10 µg/mL in [1] amounted to 4.33 mm; in [6], 5.24 mm; in experiment [7] it was 4.25 mm; in experiment [16], 4.1 mm; in experiment [18] it was 4.59 mm; in experiment [24], 4.9 mm. The inhibition in vivo at 20 mg/kg in experiment [2] came to 28.3%; in [20] it was 28.5%; in experiment [21] it was 26.8%; in [25], 16.1%. Besides, the zone of inhibition at 20 µg/mL is 8.22 mm in experiment [3]; 7.46 mm in experiment [11]; 8.23 mm in experiment [12]; 9.62 mm in experiment [14]; 7.38 mm in experiment [22]; 7.32 mm in experiment [23]. Further, the Activity amounted to 25% in [4], 13.16% in experiment [17] and 31.88% in experiment [19]. For the same compound, the zone of inhibition at 30 µg/mL was 11.1 mm in experiment [5]; 12.7 mm in experiment [8]; 12.2 mm in experiment [9]; 10.2 mm in experiment [10]; 12.5 mm in experiment [13]; 12.4 mm in experiment [15].
Turning to `CCCCC1C(=O)N(c2ccccc2)N(c2ccccc2)C1=O` [PHENYLBUTAZONE], the inhibition in vivo at 20 mg/kg amounted to 40.8% in [2], 45.4% in experiment [20], 33.6% in experiment [21] and 21.2% in [25].
Consider `NCC[C@H](O)C(=O)N[C@@H]1C[C@H](N)[C@@H](O[C@H]2O[C@H](CN)[C@@H](O)[C@H](O)[C@H]2O)[C@H](O)[C@H]1O[C@H]1O[C@H](CO)[C@@H](O)[C@H](N)[C@H]1O` [AMIKACIN], for which the zone of inhibition at 30 µg/mL in experiment [15] came to 23 mm.
On to `O=C(N[C@H](CO)[C@H](O)c1ccc([N+](=O)[O-])cc1)C(Cl)Cl` [CHLORAMPHENICOL], for which the zone of inhibition at 30 µg/mL in experiment [8] was found to be 24.6 mm; in experiment [9] it was 26.1 mm; in [13] it was 23.7 mm; in experiment [15], 25.4 mm.
As to `Cc1occc1-c1nnc(S)n1N`, the zone of inhibition at 10 µg/mL in [1] came out at 5.8 mm; in [6] it was 3.27 mm; in [7], 6.12 mm; in experiment [16], 3 mm; in [18] it was 5.46 mm; in experiment [24], 6.74 mm. Further, the zone of inhibition at 20 µg/mL amounted to 9.16 mm in experiment [3]; 6.82 mm in experiment [11]; 9.16 mm in experiment [12]; 6.94 mm in [14]; 8.16 mm in experiment [22]; 8.94 mm in experiment [23]. The zone of inhibition at 30 µg/mL in experiment [5] was found to be 13.5 mm; in experiment [8] it was 11.2 mm; in experiment [9] it was 11.3 mm; in experiment [10], 12.4 mm; in experiment [13], 12.8 mm; in experiment [15], 12.8 mm.
Turning to `O=C([O-])Cc1ccccc1Nc1c(Cl)cccc1Cl.[Na+]` [DICLOFENAC SODIUM], the Activity is listed as 38.15% in experiment [4], 32.23% in experiment [17] and 43.25% in experiment [19].
As to `COC1=CC(=O)C[C@@H](C)[C@]12Oc1c(Cl)c(OC)cc(OC)c1C2=O` [GRISEOFULVIN], the zone of inhibition at 30 µg/mL was determined as 23.1 mm in experiment [5] and 24.7 mm in experiment [10].
As for `CN[C@H](CC(C)C)C(=O)N[C@H]1C(=O)N[C@@H](CC(N)=O)C(=O)N[C@H]2C(=O)N[C@H]3C(=O)N[C@H](C(=O)N[C@H](C(=O)O)c4cc(O)cc(O)c4-c4cc3ccc4O)[C@H](O)c3ccc(c(Cl)c3)Oc3cc2cc(c3O[C@@H]2O[C@H](CO)[C@@H](O)[C@H](O)[C@H]2O[C@H]2C[C@](C)(N)[C@H](O)[C@H](C)O2)Oc2ccc(cc2Cl)[C@H]1O` [VANCOMYCIN], the zone of inhibition at 30 µg/mL in [8] came to 23 mm.
`COc1ccc(Cc2nnc(S)n2N)cc1OC`: the zone of inhibition at 10 µg/mL in experiment [1] was 5.06 mm; in [6] it was 2.67 mm; in experiment [7] it was 5.06 mm; in experiment [16], 2.76 mm; in [18], 4.72 mm; in [24] it was 4.86 mm. The zone of inhibition at 20 µg/mL is 7.58 mm in experiment [3]; 5.14 mm in experiment [11]; 6.76 mm in experiment [12]; 4.92 mm in [14]; 7.14 mm in experiment [22]; 7.26 mm in experiment [23]. Further, the zone of inhibition at 30 µg/mL in experiment [5] came out at 10.7 mm; in experiment [8], 9.83 mm; in experiment [9], 9.52 mm; in [10], 11 mm; in experiment [13], 10.1 mm; in [15], 8.24 mm.
With `COc1ccc(Cl)c(-c2nnc(S)n2N)c1`, the zone of inhibition at 10 µg/mL in experiment [1] was determined as 4.25 mm; in experiment [6] it was 2.59 mm; in experiment [7] it was 5.23 mm; in [16], 2.33 mm; in [18], 5.16 mm; in experiment [24], 5.08 mm. The zone of inhibition at 20 µg/mL in experiment [3] was found to be 7.16 mm; in [11], 5.18 mm; in experiment [12], 7.26 mm; in experiment [14], 5.02 mm; in experiment [22], 7.28 mm; in experiment [23], 7.05 mm. Also, the zone of inhibition at 30 µg/mL in experiment [5] worked out at 11 mm; in [8] it was 10.1 mm; in experiment [9] it was 9.06 mm; in experiment [10] it was 9.79 mm; in experiment [13] it was 9.17 mm; in [15], 9.1 mm.

As a reminder, the inhibition in vivo is the relative decrease from the control value, in per cent.

(Values after ChEMBL document CHEMBL1147862, “Studies on synthesis and pharmacological activities of 3,6-disubstituted-1,2,4-triazolo[3,4-b]-1,3,4-thiadiazoles and their dihydro analogues” (2007).)
